Measurements as given in ChEMBL document CHEMBL4616602, “Design and biological evaluation of tetrahydropyridine derivatives as novel human GPR119 agonists” (Bioorg Med Chem Lett, 2020).
Converted amounts (≈) assume the structure as drawn. The source made the active and inactive calls. The rule behind the calls is not given here.

Legend:
[1] = biological target: T1, Glucose-dependent insulinotropic receptor (Homo sapiens) (UniProt Q8TDV5); test: Agonist activity at GPR119 (unknown origin) assessed as increase in cAMP level at 10 uM by cAMP HTRF assay relative to oleoylethanolamide; type: functional
T1 sequence (whole entry): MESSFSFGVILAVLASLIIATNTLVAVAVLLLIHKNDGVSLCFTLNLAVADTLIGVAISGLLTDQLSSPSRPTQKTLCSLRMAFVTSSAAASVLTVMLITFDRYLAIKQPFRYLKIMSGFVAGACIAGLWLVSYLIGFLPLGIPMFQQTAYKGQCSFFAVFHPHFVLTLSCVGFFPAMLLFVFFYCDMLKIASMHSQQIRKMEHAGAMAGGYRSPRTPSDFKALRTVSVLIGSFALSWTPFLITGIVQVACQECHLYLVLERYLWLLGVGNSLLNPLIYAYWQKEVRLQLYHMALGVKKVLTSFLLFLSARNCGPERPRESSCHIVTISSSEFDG
Outline: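 Cell-based GPR119 agonism at a single 10 μM concentration. Response is expressed as percent of the maximal efficacy of the reference agonist oleoylethanolamide (OEA). Values are means.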

[2] = biological target: T2, Glucose-dependent insulinotropic receptor (Homo sapiens, UniProt Q8TDV5); test: Agonist activity at GPR119 (unknown origin) assessed as increase in cAMP level by cAMP HTRF assay; type: functional
T2 sequence (Q8TDV5 whole entry): T1 sequence (whole entry)
Outline: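 Cell-based GPR119 agonist assay with a top test concentration of 10 μM. EC50 values are reported as means.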

Mus musculus [3] = test: Hypoglycemic activity in C57BL/6 mouse assessed as reduction in blood glucose AUC at 100 mg/kg, po measured after 2 hrs by glucose challenge by OGTT relative to control; type: functional; parameters: scale not given: the % may be the effect or the level left
Outline: (§1)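 Normal male C57BL/6J mice received vehicle or compound at 20, 50 or 100 mg/kg, then a glucose challenge of 2 g/kg (10 ml/kg). Blood glucose was followed over 0–120 min and AUC0–120 min calculated. Mean ± SD, n=6, versus vehicle group.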

Mus musculus [4] = test: Hypoglycemic activity in C57BL/6 mouse assessed as reduction in blood glucose AUC at 20 and 50 mg/kg, po measured immediately by glucose challenge by OGTT relative to control; type: functional; parameters: scale not given: the % may be the effect or the level left; outline: as §1
Mus musculus [5] = test: Hypoglycemic activity in C57BL/6 mouse assessed as reduction in blood glucose AUC at 20 and 50 mg/kg, po measured after 2 hrs by glucose challenge by OGTT relative to control; type: functional; parameters: scale not given: the % may be the effect or the level left; outline: as §1
Mus musculus [6] = test: Hypoglycemic activity in C57BL/6 mouse […] model assessed as reduction in blood glucose AUC at 20 mg/kg, po administered for 28 days and measured after 2 hrs on day 28 by glucose challenge by OGTT relative to control; type: functional; parameters: scale not given: the % may be the effect or the level left
Outline: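 Diet-induced obese mice were dosed with 20 mg/kg repeatedly for 28 days. On day 28 an OGTT (2 g/kg glucose) was run with blood glucose tracked over 0–120 min and AUC0–120 min derived. Fasting glucose was also taken at day 28. Mean ± SD, n=6, versus vehicle.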

[7] = Toxicity in C57BL/6 mouse […] model assessed as reduction in food intake at 20 mg/kg, po observed for 4 weeks; type: organism-based; details: in vivo, 672 h
Outline: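 Diet-induced obese mice were treated at 20 mg/kg for 4 weeks, and average food intake was recorded over the treatment period. Mean ± SD, n=6, compared with vehicle.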

Mus musculus [8] = test: Antidiabetic activity in C57BL/6 mouse […] model assessed as reduction in body weight gain at 20 mg/kg, po administered for 4 weeks and measured on day 28; type: functional, organism-based
Outline: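 Diet-induced obese mice were given 20 mg/kg for 4 weeks, with body weight recorded through day 28. Mean ± SD, n=6, versus vehicle group.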

[9] = Solubility of compound; type: physicochemical
Outline: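 Aqueous solubility (logS and mg/ml) was calculated in silico, not measured experimentally.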

Compound | Emax [1] [%] | EC50 [2] [nM] | also measured
CC(C)(C)OC(=O)N1CC=C(c2nc(COc3ccc4c(c3)OCO4)cs2)CC1 | 11.5 | – | –
CC(C)(C)OC(=O)N1CC=C(c2nc(COc3ccc(-n4cnnn4)cc3F)cs2)CC1 | 105 | 108 | –
COc1ccc(NCc2csc(C3=CCN(C(=O)OC(C)(C)C)CC3)n2)c(OC)c1 | -7.44 | – | –
CCCC(=O)c1ccc(OCc2csc(C3=CCN(C(=O)OC(C)(C)C)CC3)n2)cc1 | 62.5 | – | –
CC(C)(C)OC(=O)N1CC=C(c2nc(COc3ccc(C(C)(C)C)cc3C(C)(C)C)cs2)CC1 | 1.7 | – | –
CC(C)(C)OC(=O)N1CC=C(c2nc(COc3ccc(S(C)(=O)=O)cc3)cs2)CC1 | 78 | 678 | –
CC(C)(C)OC(=O)N1CC=C(c2nc(CNc3ccc(-n4cnnn4)cc3)cs2)CC1 | 35.5 | – | –
CC(C)(C)OC(=O)N1CC=C(c2nc(CNc3cc(C(F)(F)F)cc(C(F)(F)F)c3)cs2)CC1 | -2.16 | – | –
COc1ccc(NCc2csc(C3=CCN(C(=O)OC(C)(C)C)CC3)n2)cc1OC | -6.25 | – | –
COc1ccc(Br)cc1OCc1csc(C2=CCN(C(=O)OC(C)(C)C)CC2)n1 | -14.2 | – | –
CCc1cnc(N2CC=C(c3nc(COc4ccc(S(C)(=O)=O)cc4)cs3)CC2)nc1 | 105 | 70.5 | –
CC(C)(C)OC(=O)N1CC=C(c2nc(COc3ccc(OC(F)(F)F)cc3)cs2)CC1 | 7.04 | – | –
CC(C)(C)OC(=O)N1CC=C(c2nc(COc3cccc(-n4cnnn4)c3)cs2)CC1 | -2.17 | – | –
CC(C)(C)OC(=O)N1CC=C(c2nc(CNc3ccc(Cl)c(I)c3)cs2)CC1 | 5.25 | – | –
CC(C)(C)OC(=O)N1CC=C(c2nc(COc3ccc(-n4cnnn4)cc3Cl)cs2)CC1 | 94.4 | 107 | –
CCc1ccc(N2CC=C(c3nc(COc4ccc(-n5cnnn5)cc4)cs3)CC2)nc1 | 78.5 | – | –

Compound | Emax [1] [%] | EC50 [2] [nM] | also measured
CC(C)(C)OC(=O)N1CC=C(c2nc(CNc3ccc(S(C)(=O)=O)cc3)cs2)CC1 | 26 | – | –
CC(C)(C)OC(=O)N1CC=C(c2nc(COc3ccc(-n4cnnn4)cc3)cs2)CC1 | 95.4 | 113 | –
CCc1cnc(N2CC=C(c3nc(COc4ccc(-n5cnnn5)cc4F)cs3)CC2)nc1 | 115 | 8.8 | Activity (Mus musculus [3]): 26.81%; Activity (Mus musculus [4]): 1.2%; Activity (Mus musculus [5]): 14.16%
CCc1cnc(N2CC=C(c3nc(COc4ccc(-n5cnnn5)cc4)cs3)CC2)nc1 | 110 | 4.9 | Activity (Mus musculus [3]): 35.05%; Activity (Mus musculus [4]): 20.11%; Activity (Mus musculus [5]): 26.77%; Activity (Mus musculus [6]): 34.8%; Activity [7]: Non-Toxic; Activity (Mus musculus [8]): Active; solubility [9]: 56 µg/mL (≈ 125 µM)
CCc1cnc(N2CCC(c3nc(COc4ccc(-n5cnnn5)cc4)cs3)CC2)nc1 [MBX-2982] | 113 | 3.9 | Activity (Mus musculus [3]): 29.22%; Activity (Mus musculus [4]): 18.47%; Activity (Mus musculus [5]): 26.72%; Activity (Mus musculus [6]): 23.61%; Activity [7]: Non-Toxic; Activity (Mus musculus [8]): Active; solubility [9]: 37 µg/mL (≈ 82.5 µM)
CCc1cnc(N2CC=C(c3nc(COc4ccc(-n5cnnn5)cc4Cl)cs3)CC2)nc1 | 109 | 10.2 | Activity (Mus musculus [3]): 12.11%
CCc1ccc(N2CC=C(c3nc(COc4ccc(S(C)(=O)=O)cc4)cs3)CC2)nc1 | 71.5 | – | –
CC(C)(C)OC(=O)N1CC=C(c2nc(COc3ccc(C4CCCCC4)cc3)cs2)CC1 | 19.7 | – | –
COc1ccc(C(C)=O)cc1OCc1csc(C2=CCN(C(=O)OC(C)(C)C)CC2)n1 | -5.65 | – | –
CC(C)(C)OC(=O)N1CC=C(c2nc(COc3ccc(Cl)cc3)cs2)CC1 | -7.34 | – | –
COc1ccc(OCc2csc(C3=CCN(C(=O)OC(C)(C)C)CC3)n2)cc1OC | 10.7 | – | –
COc1ccc(-n2cnnn2)cc1OCc1csc(C2=CCN(C(=O)OC(C)(C)C)CC2)n1 | 8.4 | – | –
CCc1ccc(N2CC=C(c3nc(COc4ccc(-n5cnnn5)cc4Cl)cs3)CC2)nc1 | 72.7 | – | –
COC(=O)c1sccc1NCc1csc(C2=CCN(C(=O)OC(C)(C)C)CC2)n1 | 13 | – | –
CCc1ccc(N2CC=C(c3nc(COc4ccc(-n5cnnn5)cc4F)cs3)CC2)nc1 | 89.6 | – | –
CCCCCCCC/C=C\CCCCCCCC(=O)NCCO [OLEOYLETHANOLAMIDE] | – | 930 | –
